Assay results as given in ChEMBL document CHEMBL1131436, “Repaglinide and related hypoglycemic benzoic acid derivatives” (1998).

How the values were obtained:
Rattus norvegicus [1] = assay: Maximum % decrease of blood glucose (deltaBG) was observed within 4 hour after administration orally at 0.1 mg/kg dose to fasted adult female rats versus a control group; type: functional; conditions: route oral
Method in brief: (§1)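 Female Wistar rats (Chbb THOM, SPF, 200-220 g), fasted 24 h, dosed orally by gavage as suspension in 1.5% Tylose methylcellulose (10 mL/kg). Whole blood from retrobulbar plexus under light halothane, deproteinized with 0.33 M HClO4; glucose by hexokinase/G6PDH, hourly up to 4 h. % decrease vs control group (N = 7), Student's t-test, P ≤ 0.05.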

Rattus norvegicus [2] = assay: Maximum % decrease of blood glucose (deltaBG) was observed within 4 hour after administration orally at 0.5 mg/kg dose to fasted adult female rats versus a control group; type: functional; conditions: route oral; method in brief: as §1
Rattus norvegicus [3] = assay: Maximum % decrease of blood glucose (deltaBG) was observed within 4 hour after administration orally at 10 mg/kg dose to fasted adult female rats versus a control group; type: functional; conditions: route oral; method in brief: as §1
Rattus norvegicus [4] = assay: Maximum % decrease of blood glucose (deltaBG) was observed within 4 hour after administration orally at 5 mg/kg dose to fasted adult female rats versus a control group; type: functional; conditions: route oral; method in brief: as §1
Rattus norvegicus [5] = assay: Maximum % decrease of blood glucose (deltaBG) was observed within 4 hour after administration orally at 1 mg/kg dose to fasted adult female rats versus a control group; type: functional; conditions: route oral; method in brief: as §1
Rattus norvegicus [6] = assay: Half-maximal effective dose was measured on rat blood glucose after administrating at 4 hr; type: functional
Method in brief: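 Adult fasted female Wistar rats (Chbb THOM, SPF, 200-220 g), food withdrawn 24 h; oral gavage of suspension in 1.5% Tylose (methylcellulose), 10 mL/kg. Retrobulbar blood under light halothane; glucose by hexokinase/G6PDH after HClO4 deproteinization, hourly to 4 h. ED50 from fit of glucose vs dose, y = b + [a × k/(k + x^nH)], Hill coefficient nH.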

Rattus norvegicus [7] = assay: Maximum % decrease of blood glucose (deltaBG) was observed within 4 hour after administration orally at 1 mg/kg dose to fasted adult female rats versus a control group; NS =' not significant'; type: functional, organism-based; design: dose 1 mg/kg; method in brief: as §1
Rattus norvegicus [8] = assay: Maximum % decrease of blood glucose (deltaBG) was observed within 4 hour after administration orally at 25 mg/kg dose to fasted adult female rats versus a control group; NS =' not significant'; type: functional, organism-based; design: dose 25 mg/kg; method in brief: as §1
[9] = Rattus norvegicus, Blood, 4 h, read-out: ED50

For `CCOc1cc(CC(=O)NC(CC2CCCCC2)c2ccccc2N2CCCCC2)ccc1C(=O)O` (centres undefined), the “Delta BG” value (Rattus norvegicus [1]) was -23%.
`CCCCC(NC(=O)Cc1ccc(C(=O)O)c(OCC)c1)c1ccccc1N1CCCCC1` (centres undefined) was tested, and the “Delta BG” value (Rattus norvegicus [1]) was -24% and the “Delta BG” value (Rattus norvegicus [2]) was -45%.
`CC(NC(=O)Cc1ccc(C(=O)O)cc1)c1cc(Cl)ccc1N1CCCC1` (centres undefined) was tested, and the “Delta BG” value (Rattus norvegicus [3]) was -26%.
With `CC(NC(=O)Cc1ccc(C(=O)O)cc1)c1ccccc1N1CCCCCC1` (centres undefined) the “Delta BG” value (Rattus norvegicus [4]) was -29%.
For `O=C(Cc1ccc(C(=O)O)cc1)NCc1cc(Cl)ccc1N1CCCCC1`, the “Delta BG” value (Rattus norvegicus [3]) was -37%.
With `CCOc1cc(CCNC(=O)c2cc(Cl)ccc2OC)ccc1C(=O)O` the “Delta BG” value (Rattus norvegicus [5]) was -8% and the “Delta BG” value (Rattus norvegicus [3]) was -35%.
With `CC(NC(=O)Cc1ccc(C(=O)O)cc1)c1ccccc1N1CCCCC1` (centres undefined) the ED50 (Rattus norvegicus [6]) was 0.3 mg/kg, the ED50 (Rattus norvegicus [6]; [9]) was 0.3 mg/kg and the “Delta BG” value (Rattus norvegicus [1]) was -13%. For the same compound, the “Delta BG” value (Rattus norvegicus [2]) was -31%, the “Delta BG” value (Rattus norvegicus [5]) was -41% and the “Delta BG” value (Rattus norvegicus [4]) was -49%.
For `O=C(O)c1ccc(CCNC(=O)c2cc(Cl)ccc2N2CCCCCCC2)cc1`, the “Delta BG” value (Rattus norvegicus [5]) was -29%.
For `CC(NC(=O)Cc1ccc(C(=O)O)cc1)c1cc(Cl)ccc1N1CCCCC1` (centres undefined), the “Delta BG” value (Rattus norvegicus [3]) was -36% and the “Delta BG” value (Rattus norvegicus [4]) was -18%.
For `O=C(O)c1ccc(CCNC(=O)c2cc(Cl)ccc2N2CCCCCCCCC2)cc1`, the “Delta BG” value (Rattus norvegicus [5]) was -29%.
`CCC[C@H](NC(=O)Cc1ccc(C(=O)O)cc1)c1ccccc1N1CCCCC1` was tested, and the “Delta BG” value (Rattus norvegicus [1]) was -29%.
`COc1cc(CCNC(=O)c2cc(Cl)ccc2N2CCCCCCCC2)ccc1C(=O)O` was tested, and the “Delta BG” value (Rattus norvegicus [5]) was -15%.
In the case of `CC(C(=O)NCc1ccc(C(=O)O)cc1)c1ccccc1N1CCCCC1` (centres undefined), the “Delta BG” value (Rattus norvegicus [4]) is reported as -32%.
`O=C(Cc1ccc(C(=O)O)cc1)NC(CCc1ccccc1)c1ccccc1N1CCCCC1` (centres undefined) was tested, and the “Delta BG” value (Rattus norvegicus [3]) was -38%.
In the case of `CC(NC(=O)Cc1ccc(C(=O)O)cc1)c1ccccc1N1CCCCC1C` (centres undefined), the “Delta BG” value (Rattus norvegicus [5]) is reported as -13% and the “Delta BG” value (Rattus norvegicus [3]) is reported as -43%.
For `CCCC(CC(=O)Cc1ccc(C(=O)O)cc1)c1ccccc1N1CCCCC1` (centres undefined), the “Delta BG” value (Rattus norvegicus [3]) was -11%.
`CC1CC(C)CN(c2ccc(Cl)cc2C(=O)NCCc2ccc(C(=O)O)cc2)C1` (stereo in doubt; 5i) was tested, and the “Delta BG” value (Rattus norvegicus [5]; 1 mg/kg) was -11%.
With `CCOc1cc(CC(=O)N[C@H](CC(C)C)c2ccccc2N2CCCCC2)ccc1C(=O)O` the “Delta BG” value (Rattus norvegicus [7]) was “Not significant”.
In the case of `O=C(O)c1ccc(CCNC(=O)c2cc(Cl)ccc2N2CCCCC2)cc1`, the “Delta BG” value (Rattus norvegicus [7]) is reported as “Not significant” and the “Delta BG” value (Rattus norvegicus [4]) is reported as -37%.
For `CC(NS(=O)(=O)Cc1ccc(C(=O)O)cc1)c1ccccc1N1CCCCC1` (centres undefined), the “Delta BG” value (Rattus norvegicus [8]) was “Not significant”.
In the case of `CCOc1cc(CC(=O)NC(CC2CCC2)c2ccccc2N2CCCCC2)ccc1C(=O)O` (centres undefined), the “Delta BG” value (Rattus norvegicus [1]) is reported as -27%.
In the case of `CCCC(/N=C(\S)Cc1ccc(C(=O)O)cc1)c1ccccc1N1CCCCC1` (centres undefined), the “Delta BG” value (Rattus norvegicus [3]) is reported as -35%.
`CC(NC(=O)Cc1ccccc1C(=O)O)c1ccccc1N1CCCCC1` (centres undefined) was tested, and the “Delta BG” value (Rattus norvegicus [8]) was “Not significant”.
With `CCOc1cc(CC(=O)NC(CC2CCCCCC2)c2ccccc2N2CCCCC2)ccc1C(=O)O` (centres undefined) the “Delta BG” value (Rattus norvegicus [2]) was -19%.
In the case of `CCCC(c1ccccc1N1CCCCC1)N(C)C(=O)Cc1ccc(C(=O)O)cc1` (centres undefined), the “Delta BG” value (Rattus norvegicus [3]) is reported as -12%.
`O=C(Cc1ccc(C(=O)O)cc1)N[C@H](c1ccccc1)c1ccccc1N1CCCCC1` was tested, and the “Delta BG” value (Rattus norvegicus [7]) was “Not significant”.
With `O=C(Cc1ccc(C(=O)O)cc1)NCc1ccccc1N1CCCCC1` the “Delta BG” value (Rattus norvegicus [3]) was -38%.
For `CC1CC(C)CN(c2ccc(Cl)cc2C(=O)NCCc2ccc(C(=O)O)cc2)C1` (stereo in doubt; 5h), the ED50 (Rattus norvegicus [6]; [9]) was 0.33 mg/kg, the “Delta BG” value (Rattus norvegicus [2]) was -29% and the “Delta BG” value (Rattus norvegicus [5]; 1 mg/kg) was -44%.
For `CC(NC(=O)Cc1ccc(S(=O)(=O)NC(=O)NC2CCCCC2)cc1)c1ccccc1N1CCCCC1` (centres undefined), the “Delta BG” value (Rattus norvegicus [7]) was “Not significant” and the “Delta BG” value (Rattus norvegicus [4]) was -42%.
In the case of `CCCC(NC(=O)Cc1ccc(C(=O)O)c(O)c1)c1ccccc1N1CCCCC1` (centres undefined), the “Delta BG” value (Rattus norvegicus [7]) is reported as “Not significant” and the “Delta BG” value (Rattus norvegicus [3]) is reported as -47%.
In the case of `CCCC(NC(=O)Cc1ccc(C(=O)O)cc1)c1ccccc1` (centres undefined), the “Delta BG” value (Rattus norvegicus [3]) is reported as -18%.
`O=C(Cc1ccc(C(=O)O)cc1)NC(c1ccccc1N1CCCCC1)C1CCCCC1` (centres undefined) was tested, and the “Delta BG” value (Rattus norvegicus [5]) was -27%.
For `CC(NC(=O)Cc1ccc(C(=O)O)cc1)c1cc(Cl)ccc1N(C)C` (centres undefined), the “Delta BG” value (Rattus norvegicus [3]) was -20%.
With `CC1CCCCN1c1ccc(Cl)cc1C(=O)NCCc1ccc(C(=O)O)cc1` (centres undefined) the “Delta BG” value (Rattus norvegicus [5]) was -16%.
For `COc1ccc(Cl)cc1C(C)NC(=O)Cc1ccc(C(=O)O)cc1` (centres undefined), the “Delta BG” value (Rattus norvegicus [3]) was -14%.
In the case of `O=C(O)c1ccc(CCNC(=O)c2cc(Cl)ccc2N2CCCCCC2)cc1`, the “Delta BG” value (Rattus norvegicus [5]) is reported as -16%.
For `CC(NC(=O)Cc1ccc(C(=O)O)cc1)c1cc(Cl)ccc1N1CCCCCCCC1` (centres undefined), the “Delta BG” value (Rattus norvegicus [8]) was “Not significant”.
`CCCCC(NC(=O)Cc1ccc(C(=O)O)cc1)c1ccccc1N1CCCCC1` (centres undefined) was tested, and the “Delta BG” value (Rattus norvegicus [2]) was -32%.
For `CC(NC(=O)Cc1ccc(C(=O)O)cc1)c1ccccc1N1CCCCCCCC1` (centres undefined), the “Delta BG” value (Rattus norvegicus [8]) was “Not significant”.
For `C=C(C)CC(NC(=O)Cc1ccc(C(=O)O)c(OCC)c1)c1ccccc1N1CCCCC1` (centres undefined), the “Delta BG” value (Rattus norvegicus [1]) was -31%.
